In brackets after ≈: the same amount, converted by molar mass.
Tests used:
Glutamate receptor 2 [1] = target: T1, Glutamate receptor 2 (Homo sapiens, UniProt P42262); assay: Allosteric modulation of human recombinant GluA2 receptor flip isoform expressed in HEK293 cells assessed as potentiation of glutamate-induced calcium influx by Fluo-4/FLIPR method; type: cell-based
Outline: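 Stable GluA2 flip (unedited) cell line grown in DMEM/F12 with 10% FBS and seeded to confluence 2-3 days before use. Cells washed in HEPES buffer (pH 7.3) and loaded with 2 μM Fluo-4 AM for 60 min at room temperature. On FLIPR, compound was added 5 min before 100 μM glutamate. pEC50 and asymptotic maximum are relative to the maximal response to cyclothiazide, n ≥ 3.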

Cytochrome P450 2D6 = Cytochrome P450 2D6 (Homo sapiens, UniProt P10635); assay: Inhibition of human CYP2D6 by fluorescence assay; type: ADME
Chain of Cytochrome P450 2D6 (P10635 whole entry): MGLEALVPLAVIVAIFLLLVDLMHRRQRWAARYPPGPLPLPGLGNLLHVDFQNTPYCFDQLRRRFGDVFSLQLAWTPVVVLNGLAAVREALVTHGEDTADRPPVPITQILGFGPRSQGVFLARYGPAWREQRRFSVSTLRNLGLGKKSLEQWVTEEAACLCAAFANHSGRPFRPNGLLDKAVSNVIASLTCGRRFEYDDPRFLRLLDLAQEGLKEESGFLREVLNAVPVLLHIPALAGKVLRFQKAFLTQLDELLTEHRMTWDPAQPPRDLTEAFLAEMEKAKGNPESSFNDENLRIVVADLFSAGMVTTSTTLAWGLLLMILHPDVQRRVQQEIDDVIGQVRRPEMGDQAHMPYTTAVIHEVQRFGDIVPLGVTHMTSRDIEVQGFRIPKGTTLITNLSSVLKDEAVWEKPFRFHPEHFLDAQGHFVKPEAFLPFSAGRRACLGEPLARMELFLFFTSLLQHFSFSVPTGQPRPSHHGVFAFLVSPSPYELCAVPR
Outline: (§1)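 Recombinant human CYP bactosomes (0.1 mg/mL) in 50 mM potassium phosphate pH 7.4, preincubated 10 min at 37 °C with test compound (0.1-10 μM, 7 concentrations) and fluorogenic substrate. Substrates: ethoxyresorufin 0.5 μM (1A2), FCA 50 μM (2C9), BMC 10 μM (2C19), MMC 10 μM (2D6), DEF 1 μM or 7-BQ 25 μM (3A4). Reaction started with NADPH regenerating system; metabolite formation read over 10 min. IC50 from percent of control rate; miconazole control; triplicate.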

Cytochrome P450 2C9 = Cytochrome P450 2C9 (Homo sapiens, UniProt P11712); assay: Inhibition of human CYP2C9 by fluorescence assay; type: ADME; outline: as §1
Chain of Cytochrome P450 2C9 (P11712 whole entry): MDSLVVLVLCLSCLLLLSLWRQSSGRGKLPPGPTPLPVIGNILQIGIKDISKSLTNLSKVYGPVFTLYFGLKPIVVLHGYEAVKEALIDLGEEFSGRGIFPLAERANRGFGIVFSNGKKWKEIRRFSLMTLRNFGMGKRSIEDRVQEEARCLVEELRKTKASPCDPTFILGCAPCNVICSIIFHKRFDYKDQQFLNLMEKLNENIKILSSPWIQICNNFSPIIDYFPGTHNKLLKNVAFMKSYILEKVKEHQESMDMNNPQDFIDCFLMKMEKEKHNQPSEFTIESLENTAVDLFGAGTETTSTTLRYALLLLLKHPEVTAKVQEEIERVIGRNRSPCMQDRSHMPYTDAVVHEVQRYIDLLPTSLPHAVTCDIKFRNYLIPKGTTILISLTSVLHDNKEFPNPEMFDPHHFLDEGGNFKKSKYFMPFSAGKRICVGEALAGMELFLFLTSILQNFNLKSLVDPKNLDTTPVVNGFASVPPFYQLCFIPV

Cytochrome P450 3A4 = Cytochrome P450 3A4 (Homo sapiens, UniProt P08684); assay: Inhibition of human CYP3A4 by fluorescence assay; type: ADME; outline: as §1
Chain of Cytochrome P450 3A4 (P08684 whole entry, canonical isoform): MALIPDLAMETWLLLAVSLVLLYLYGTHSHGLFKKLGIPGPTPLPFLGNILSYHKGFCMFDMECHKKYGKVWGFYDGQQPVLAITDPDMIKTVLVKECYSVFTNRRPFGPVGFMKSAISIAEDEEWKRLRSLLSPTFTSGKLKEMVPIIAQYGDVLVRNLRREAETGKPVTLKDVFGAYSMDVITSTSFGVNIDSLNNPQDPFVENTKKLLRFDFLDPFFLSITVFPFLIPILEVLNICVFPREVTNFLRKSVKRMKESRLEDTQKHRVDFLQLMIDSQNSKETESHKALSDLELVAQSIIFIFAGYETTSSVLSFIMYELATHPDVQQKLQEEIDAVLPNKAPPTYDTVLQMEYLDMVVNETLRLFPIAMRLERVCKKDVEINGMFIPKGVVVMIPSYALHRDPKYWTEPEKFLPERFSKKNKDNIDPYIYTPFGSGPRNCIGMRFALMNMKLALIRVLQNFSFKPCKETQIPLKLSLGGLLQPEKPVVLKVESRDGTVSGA

Glutamate receptor 2 [2] = target: T1, Glutamate receptor 2; assay: Allosteric modulation of human recombinant GluA2 receptor flip isoform expressed in HEK293 cells assessed as potentiation of glutamate-induced calcium influx by Fluo-4/FLIPR method relative to cyclothiazide; type: cell-based
Outline: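 Stable GluA2 flip (unedited) cells seeded to confluence 2-3 days before assay; washed in HEPES buffer (145 NaCl, 5 KCl, 2 CaCl2, 1 MgCl2, 5.5 glucose, pH 7.3), loaded with 2 μM Fluo4-AM 60 min at room temperature. FLIPR dual addition: compound 5 min before 100 μM glutamate; fluorescence rise expressed against maximal cyclothiazide response, fitted pEC50 and Asym max; n ≥ 3.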

[3] = Distribution coefficient, log D of the compound; type: physicochemical; details: octanol/water
[4] = Kinetic solubility of the compound in phosphate buffered saline of pH 7.4; type: physicochemical
Outline: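 Kinetic solubility: 10 mM DMSO stock, 5 μL diluted to 100 μL with pH 7.4 phosphate-buffered saline, equilibrated 1 h at room temperature, filtered, filtrate quantified by calibrated flow-injection chemiluminescent nitrogen detection.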

Cytochrome P450 2C19 = Cytochrome P450 2C19 (Homo sapiens, UniProt P33261); assay: Inhibition of human CYP2C19 by fluorescence assay; type: ADME; outline: as §1
Chain of Cytochrome P450 2C19 (P33261 whole entry): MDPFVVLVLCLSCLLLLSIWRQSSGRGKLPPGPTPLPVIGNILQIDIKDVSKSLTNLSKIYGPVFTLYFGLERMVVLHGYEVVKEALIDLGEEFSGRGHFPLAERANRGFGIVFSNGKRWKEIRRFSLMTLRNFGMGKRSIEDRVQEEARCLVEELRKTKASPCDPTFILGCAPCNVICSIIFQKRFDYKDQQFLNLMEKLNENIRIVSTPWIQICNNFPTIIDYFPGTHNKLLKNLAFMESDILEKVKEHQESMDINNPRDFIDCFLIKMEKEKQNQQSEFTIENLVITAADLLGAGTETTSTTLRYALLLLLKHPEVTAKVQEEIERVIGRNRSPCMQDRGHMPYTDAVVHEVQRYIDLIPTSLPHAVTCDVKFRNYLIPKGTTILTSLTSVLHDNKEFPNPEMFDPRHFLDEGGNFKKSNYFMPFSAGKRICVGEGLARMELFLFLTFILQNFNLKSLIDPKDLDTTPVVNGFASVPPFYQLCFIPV

Cytochrome P450 1A2 = target: T2, Cytochrome P450 1A2 (Homo sapiens, UniProt P05177); assay: Inhibition of human CYP1A2 by fluorescence assay; type: ADME; outline: as §1
T2 sequence (P05177 whole entry): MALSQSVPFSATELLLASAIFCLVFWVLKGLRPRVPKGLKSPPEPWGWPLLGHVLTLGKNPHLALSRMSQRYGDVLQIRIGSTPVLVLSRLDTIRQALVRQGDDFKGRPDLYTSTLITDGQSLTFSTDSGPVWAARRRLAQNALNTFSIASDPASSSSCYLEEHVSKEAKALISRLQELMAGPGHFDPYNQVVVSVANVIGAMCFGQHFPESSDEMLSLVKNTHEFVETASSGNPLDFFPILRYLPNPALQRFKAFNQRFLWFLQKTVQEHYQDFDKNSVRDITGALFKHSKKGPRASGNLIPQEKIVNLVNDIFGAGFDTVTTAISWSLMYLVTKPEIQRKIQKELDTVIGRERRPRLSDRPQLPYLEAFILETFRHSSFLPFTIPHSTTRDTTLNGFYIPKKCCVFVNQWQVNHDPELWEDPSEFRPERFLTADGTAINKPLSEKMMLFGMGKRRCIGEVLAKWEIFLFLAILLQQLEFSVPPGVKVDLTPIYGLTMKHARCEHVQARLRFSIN

[5] = Plasma protein binding in rat at 3 mg/kg, po; type: ADME, organism-based; design: dose 3 mg/kg, route oral; details: read-out: PPB (converted)
Brain = assay: Brain tissue binding in rat at 3 mg/kg, po; type: ADME, organism-based; design: dose 3 mg/kg, route oral; details: in vivo
[6] = Apparent permeability of the compound; type: ADME; details: not told
Outline: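 Artificial membrane permeability: donor holds 10 mM sample in pH 7.05 phosphate buffer with 0.5% hydroxypropylcyclodextrin. Membrane is 1.8% phosphatidylcholine and 1% cholesterol in decane. Donor and acceptor concentrations measured by LCMS after 3 h at room temperature; permeability expressed in nm/s.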

[7] = Distribution coefficient, log D of the compound at pH 7.4; type: physicochemical; details: octanol/water
[8] = AUC (0 to t) in rat blood at 3 mg/kg, po; type: ADME, organism-based; design: dose 3 mg/kg, route oral; details: whole blood
[9] = Cmax in rat blood at 3 mg/kg, po; type: ADME, organism-based; design: dose 3 mg/kg, route oral; details: whole blood
[10] = AUC ( 0 to t) in rat at 3 mg/kg, po; type: ADME, organism-based, Plasma; design: dose 3 mg/kg, route oral; details: plasma
[11] = Cmax in rat at 3 mg/kg, po; type: ADME, organism-based; design: dose 3 mg/kg, route oral; details: in vivo
[12] = Clearance in rat at 3 mg/kg, po; type: ADME, organism-based; design: dose 3 mg/kg, route oral; details: in vivo
Outline: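 Rats dosed orally at 3 mg/kg; blood sampled via the hepatic portal vein and heart. Estimated clearance derived from in vivo hepatic extraction, taking rat liver blood flow as 85 (mL/min)/kg.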

in vivo = details: rat, po, 3 mg/kg
[13] = Inhibition of human CYP450 by fluorescence assay; type: ADME
Outline: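 Recombinant human CYP1A2, 2C9, 2C19, 2D6 and 3A4 bactosomes (0.1 mg/mL protein) preincubated 10 min at 37 °C in 50 mM potassium phosphate pH 7.4 with test compound (0.1–10 μM, methanol 3–4.5% final) and fluorogenic probe: ethoxyresorufin 0.5 μM (1A2), FCA 50 μM (2C9), BMC 10 μM (2C19), MMC 10 μM (2D6), DEF 1 μM or 7-BQ 25 μM (3A4). NADPH-regenerating system added; fluorescent metabolite read 10 min; rate as % control; IC50 fitted; triplicate.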

T1 sequence (P42262 whole entry, canonical isoform): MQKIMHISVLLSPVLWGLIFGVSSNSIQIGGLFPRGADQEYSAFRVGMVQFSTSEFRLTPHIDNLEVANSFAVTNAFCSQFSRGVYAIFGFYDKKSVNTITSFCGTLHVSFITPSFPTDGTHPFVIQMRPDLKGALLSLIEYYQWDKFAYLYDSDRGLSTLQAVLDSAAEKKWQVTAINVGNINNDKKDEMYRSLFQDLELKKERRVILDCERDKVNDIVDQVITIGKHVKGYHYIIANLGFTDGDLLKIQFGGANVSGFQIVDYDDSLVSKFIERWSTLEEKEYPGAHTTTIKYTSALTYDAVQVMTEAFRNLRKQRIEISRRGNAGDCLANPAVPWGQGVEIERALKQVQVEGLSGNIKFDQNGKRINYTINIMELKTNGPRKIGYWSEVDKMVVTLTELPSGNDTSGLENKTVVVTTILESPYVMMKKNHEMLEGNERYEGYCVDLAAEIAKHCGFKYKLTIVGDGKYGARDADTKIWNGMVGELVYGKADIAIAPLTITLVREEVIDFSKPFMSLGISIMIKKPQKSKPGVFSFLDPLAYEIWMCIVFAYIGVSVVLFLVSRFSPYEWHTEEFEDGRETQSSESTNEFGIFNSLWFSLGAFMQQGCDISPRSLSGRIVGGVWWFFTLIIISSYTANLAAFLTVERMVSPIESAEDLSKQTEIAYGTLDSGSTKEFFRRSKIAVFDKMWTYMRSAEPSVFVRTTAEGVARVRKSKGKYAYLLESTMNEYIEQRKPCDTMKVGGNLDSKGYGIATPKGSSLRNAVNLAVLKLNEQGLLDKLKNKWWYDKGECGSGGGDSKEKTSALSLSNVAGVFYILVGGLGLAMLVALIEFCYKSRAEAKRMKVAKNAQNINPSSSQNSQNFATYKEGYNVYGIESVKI

Row | EC50 (Glutamate receptor 2 [1]) | IC50 (Cytochrome P450 2C9) | Activity (Glutamate receptor 2 [2]) | logD [3] | solubility kinetic [4] | IC50 (Cytochrome P450 1A2) | IC50 [13] | Structure (SMILES) | also measured
1 | 63.1 µM | 200 nM | 100% |  |  |  |  | O=C(Cc1ccc(-n2nc(C(F)(F)F)c3c2CCCC3)cc1)NC1CCCC1 | IC50 (Cytochrome P450 2D6): 8 µM; IC50 (Cytochrome P450 3A4): 700 nM
2 | 2 µM |  | 94% | 1.3 |  |  |  | CC(=O)N(C)Cc1ccc(-n2nc(C(F)(F)F)c3c2CCCC3)cc1 | 
3 | 5.01 µM | > 10000 nM | 116% |  | 123 µg/mL (≈ 337 µM) | > 10 µM |  | O=C1CCCN1Cc1ccc(-n2nc(C(F)(F)F)c3c2COCC3)cc1 | IC50 (Cytochrome P450 2D6): > 10 µM; IC50 (Cytochrome P450 2C19): > 10000 nM; IC50 (Cytochrome P450 3A4): > 10000 nM; fraction unbound [5]: 0.057; Brain tissue binding (% bound) (Brain): 94.9%; Papp [6]: 44 ×10⁻⁶ cm/s; logD [7]: 2.6; AUC(0-t) [8]: 824 ng·h/mL; Cmax [9]: 331 ng/mL
4 | 3.16 µM | 3000 nM | 82% | 3.3 | 77 µg/mL (≈ 204 µM) |  |  | O=C(Cc1ccc(-n2nc(C(F)(F)F)c3c2CCCC3)cc1)N1CCCC1 | AUC(0-t) [10]: 166 ng·h/mL; Cmax [11]: 95 ng/mL; CL/F [12]: 55 mL/min/kg; fraction unbound [5]: 0.004; Brain tissue binding (% bound) (Brain): 98.1%; Kp (in vivo; brain and blood): 0.9
5 | 20 µM |  | 102% | 3.3 | 15 µg/mL (≈ 38.7 µM) |  | > 10 µM | CN(Cc1ccc(-n2nc(C(F)(F)F)c3c2CCCC3)cc1)S(C)(=O)=O | 
6 | 25.1 µM | 1000 nM | 81% | 2.3 | 59 µg/mL (≈ 151 µM) | 6 µM |  | CC(C(=O)N1CCCC1)c1ccc(-n2nc(C(F)(F)F)c3c2CCCC3)cc1 (centres undefined) | 
7 | 20 µM | 4000 nM | 94% | 3.4 | 124 µg/mL (≈ 300 µM) |  |  | O=C(N1CCCC1)C(F)(F)c1ccc(-n2nc(C(F)(F)F)c3c2CCCC3)cc1 | 
8 | 1 µM | 5000 nM | 132% | 2.4 | 110 µg/mL (≈ 303 µM) | 1 µM |  | O=C1CCCN1Cc1ccc(-n2nc(C(F)(F)F)c3c2CCCC3)cc1 | AUC(0-t) [10]: 231 ng·h/mL; Cmax [11]: 121 ng/mL; CL/F [12]: 54 mL/min/kg; fraction unbound [5]: 0.016; Brain tissue binding (% bound) (Brain): 99.4%; Kp (in vivo; brain): 1.4
9 | 3.98 µM | ≤ 1000 nM | 111% | 3 | 44 µg/mL (≈ 137 µM) | ≤ 1 µM | ≤ 1 µM | CC(=O)Cc1ccc(-n2nc(C(F)(F)F)c3c2CCCC3)cc1 | IC50 (Cytochrome P450 2D6): ≤ 1 µM; IC50 (Cytochrome P450 2C19): 2000 nM; IC50 (Cytochrome P450 3A4): ≤ 1000 nM
10 | 20 µM | 2000 nM | 63% | 3.1 | 5 µg/mL (≈ 13.4 µM) |  |  | CN(C)S(=O)(=O)c1ccc(-n2nc(C(F)(F)F)c3c2CCCC3)cc1 | 
11 | 1.26 µM |  | 79% |  | 47 µg/mL (≈ 139 µM) |  | > 10 µM | CC(=O)NCc1ccc(-n2nc(C(F)(F)F)c3c2CCCC3)cc1 | 
12 | 10 µM |  | 79% | 2.8 | 11 µg/mL (≈ 27.4 µM) |  | > 10 µM | CC(C)S(=O)(=O)NCc1ccc(-n2nc(C(F)(F)F)c3c2CCCC3)cc1 | 
13 | > 100 µM |  | 100% | 1.6 | 16 µg/mL (≈ 42.4 µM) |  |  | O=C(c1ccc(-n2nc(C(F)(F)F)c3c2CCCC3)cc1)N1CCCCC1 | 
